Assay outcomes (PubChem BioAssay)
Only some compounds are listed: those with a hit (about 3.2% of all), similar ones and a draw of the others.
MEKK3 PB1 HTS – modulators of MEKK3-MEK5 PB1 binding, primary screen, biochemical, wildtype MEKK3, multiplex bead flow cytometry, Alexa488-MEK5; hit rate 1.4% among 290,000; bead-based flow cytometry, Alexa488-MEK5 binding to MEKK3; actives lie on both sides; 0 = blocked by unlabeled MEK5, 100 = vehicle; Mitogen-activated protein kinase kinase kinase 3 (Homo sapiens), Q99759; binding response (% of control), % at 10 µM;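 active = binding response more than 3 SD above or below the average of its plate-row segment, actives on both sides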;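 also: Alexa488 bead fluorescence after subtracting the streptavidin-only scavenger bead signal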
Pemphigus Ab inh – inhibitors of pemphigus antibody binding to DSG3, primary screen, biochemical, bead-based, flow cytometry, scFv-GFP. Desmoglein-3 (Homo sapiens), P32926. DSG3-coupled beads, scFv-anti-DSG3-GFP binding; active compounds read low. binding (percent of control), % at 10 µM. hit rate 0.48% among 310,000;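 active = binding more than 3 SD below its plate's average and above zero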;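 also: hits lower antibody fragment binding to DSG3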
Apaf-1 inh – inhibitors of human Apaf-1 apoptosome, primary screen, biochemical, DEVD-Rh110 fluorescence, uHTS; Apoptotic protease-activating factor 1 (Homo sapiens), O14727; reconstituted apoptosome caspase-3 activity; inhibition, % at 20 µM; hit rate 0.71% among 330,000; AID 489030, 2010; active = inhibition of at least 40% at 20 µM;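 also: plate controls were DMSO wells for no effect and DEVD-CHO caspase inhibitor wells for full effect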
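Medium: Hepes buffer, pH 7.5 / System: biochemical Apaf-1 apoptosome reconstitution / Measured by: Rh110 fluorescence, excitation 480 nm, emission 540 nm / Times: compound with Apaf-1, dATP, procaspase-3 30 min, then 50 min reaction, room temperature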
UBC13 inh – UBC13 polyubiquitin chain formation inhibitors, primary screen, biochemical, TR-FRET, uHTS. inhibition, % at 20 µM. AID 485273, 2010. Ubiquitin-conjugating enzyme E2 N (Homo sapiens), P61088. hit rate 0.47% among 330,000; in the data active = inhibition above about 45%, passing the limit was not always enough
MEKK2 WT-MEK5 – modulators of MEK5 binding to wildtype MEKK2, primary screen, biochemical, multiplex bead flow cytometry, Alexa488-MEK5. Mitogen-activated protein kinase kinase kinase 2 (Homo sapiens), Q9Y2U5. Alexa488-MEK5 binding to MEKK2 WT; actives lie on both sides. binding response (% of control), % at 10 µM. hit rate 1.1% among 290,000. AID 1531, 2009; in the data active = binding response below about 67% or above about 130%
MEKK2mut PB1 HTS – MEK5 binding signal on mutant MEKK2 PB1, primary screen, biochemical, multiplex bead flow cytometry, Alexa488-MEK5; Alexa488-MEK5 binding to MEKK2 mutant; percent response, % at 10 µM; hit rate 0.35% among 290,000; AID 1530, 2009; in the data active = percent response above about 24%, passing the limit was not always enough
Apaf-1 inh conf2 – Apaf-1 inhibitors, single-dose retest, confirmation, biochemical, fluorescence, DEVD-Rh110, 20 µM. shares compounds with Apaf-1 inh. reconstituted apoptosome, caspase-3 DEVD-Rh110 fluorescence. inhibition, % at 20 µM. hit rate 25% among 1,800;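 active = mean inhibition of at least 40% at 20 µM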;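 also: plate controls were DMSO wells for no effect and DEVD-CHO caspase inhibitor control wells for full effect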
Rh110 quench – Rh110 fluorescence interference by putative Apaf-1 inhibitors, confirmation, artefact control for Apaf-1 inhibitor project, biochemical, 20 µM. 1,800 tested, under 10 active. quenched caspase reaction. activation (fluorescence interference), % at 20 µM. shares compounds with Apaf-1 inh;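 active = signal rise of 40% or more at 20 µM, treated as a fluorescence artifact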
* marks the source's active call; other numbers are inactive results.

For O=C1Cc2cc(S(=O)(=O)N3CCNCC3)ccc2N1 the results were Pemphigus Ab inh 96.5, Apaf-1 inh 40.1*, UBC13 inh -3.8, Apaf-1 inh conf2 10.3 and Rh110 quench 6.3.
O=C1Nc2ccc(S(=O)(=O)NCc3ccco3)c3cccc1c23 was read as MEKK3 PB1 HTS 98.0, Pemphigus Ab inh 96.9, Apaf-1 inh 49.5*, UBC13 inh -23.3, MEKK2 WT-MEK5 97.0, MEKK2mut PB1 HTS -2.0, Apaf-1 inh conf2 22.0 and Rh110 quench 16.7.
For N=c1n(CC(=O)c2ccc([N+](=O)[O-])cc2)c2ccccc2n1Cc1ccccc1 the results were MEKK3 PB1 HTS 110.0, Pemphigus Ab inh 94.0, Apaf-1 inh -11.1, UBC13 inh 6.2, MEKK2 WT-MEK5 127.0 and MEKK2mut PB1 HTS 30.0.
For COC(=O)c1ccccc1-c1ccc(C(c2c(C)[nH][nH]c2=O)c2c(C)[nH][nH]c2=O)o1 the results were MEKK3 PB1 HTS 88.0, Pemphigus Ab inh 100.6, Apaf-1 inh 79.2*, UBC13 inh -44.5, MEKK2 WT-MEK5 88.0, MEKK2mut PB1 HTS -15.0, Apaf-1 inh conf2 30.5 and Rh110 quench 5.8.
`CC1CCCC(NC(=O)COC(=O)c2n[nH]c3ccccc23)C1C` (stereo unspecified) gave Apaf-1 inh 7.5 and UBC13 inh -6.2.
For CCN(CC)c1ccc(C=Nc2ccc(C)cc2C)c(O)c1 the results were MEKK3 PB1 HTS 92.0, Pemphigus Ab inh 112.3, Apaf-1 inh 4.8, UBC13 inh 18.3, MEKK2 WT-MEK5 77.0 and MEKK2mut PB1 HTS -7.0.
`CCN(CC(=O)Nc1ccc(OC)cc1)C(=O)C1CCN(C(=O)c2ccc(Cl)cc2)CC1` gave Apaf-1 inh 57.5*, UBC13 inh 40.1, Apaf-1 inh conf2 38.0 and Rh110 quench 2.3.
`CCOc1cc(N2CCOCC2)c(OCC)cc1NC(=O)C1CCCC1` gave MEKK3 PB1 HTS 102.0, Pemphigus Ab inh 99.0, Apaf-1 inh 0.8, UBC13 inh -4.4, MEKK2 WT-MEK5 98.0 and MEKK2mut PB1 HTS 0.0.
Cc1ccc(-n2nc(C)c3c2OC(N)=C(C#N)C3c2ccoc2)cc1 (stereo unspecified) was read as MEKK3 PB1 HTS 101.0, Pemphigus Ab inh 97.6, Apaf-1 inh 81.0*, UBC13 inh -22.2, MEKK2 WT-MEK5 95.0, MEKK2mut PB1 HTS -1.0, Apaf-1 inh conf2 17.0 and Rh110 quench 2.7.
COc1cc(/C=N/N2CCN(C3c4ccccc4-c4ccccc43)CC2)cc(OC)c1O was read as MEKK3 PB1 HTS 98.0, Pemphigus Ab inh 98.7, Apaf-1 inh 7.9, UBC13 inh 3.7, MEKK2 WT-MEK5 100.0 and MEKK2mut PB1 HTS 3.0.
CC1=NN(c2ccccc2)C(=O)/C1=C/c1cccs1 was read as MEKK3 PB1 HTS 120.0, Pemphigus Ab inh 75.8, Apaf-1 inh 89.9*, UBC13 inh -18.8, MEKK2 WT-MEK5 106.0, MEKK2mut PB1 HTS -1.0, Apaf-1 inh conf2 12.3 and Rh110 quench 3.1.
`COc1cccc(NC(=O)c2cnc(NS(=O)(=O)c3ccccc3)nc2)c1` gave Pemphigus Ab inh 100.5.
`O=[N+]([O-])c1cc2c(cc1C=Nc1ccccc1)OCO2` gave MEKK3 PB1 HTS 99.0, Pemphigus Ab inh 105.3, Apaf-1 inh 47.7*, UBC13 inh -28.8, MEKK2 WT-MEK5 96.0, MEKK2mut PB1 HTS -1.0, Apaf-1 inh conf2 16.3 and Rh110 quench 7.4.
`CC(C)NC[C@@H](O)c1ccc(O)c(O)c1` gave MEKK3 PB1 HTS 85.0, Pemphigus Ab inh 120.4, Apaf-1 inh 42.7*, UBC13 inh 12.8, MEKK2 WT-MEK5 101.0, MEKK2mut PB1 HTS -2.0, Apaf-1 inh conf2 13.9 and Rh110 quench 5.5.
Screening CCn1cc(CN2CCCC(C(=O)Nc3ccc(-c4nc5ccccc5[nH]4)cc3)C2)c(C)n1 (stereo unspecified) returned MEKK3 PB1 HTS 102.0, Pemphigus Ab inh 98.2, Apaf-1 inh 12.8, UBC13 inh 2.5, MEKK2 WT-MEK5 124.0 and MEKK2mut PB1 HTS 11.0.
Screening CCc1nc(N2CCN(C(C)=O)CC2)c2c3c(sc2n1)CC(C(C)(C)C)CC3 (stereo unspecified) returned MEKK3 PB1 HTS 101.0, Pemphigus Ab inh 110.3, Apaf-1 inh 41.8*, UBC13 inh 22.4, MEKK2 WT-MEK5 107.0, MEKK2mut PB1 HTS 4.0, Apaf-1 inh conf2 31.2 and Rh110 quench 10.5.
`O=C(CC1Nc2cccc3cccc(c23)NC1=O)Nc1ccccc1` (stereo unspecified) gave MEKK3 PB1 HTS 96.0, Pemphigus Ab inh 100.3, Apaf-1 inh 96.1*, UBC13 inh -30.4, MEKK2 WT-MEK5 97.0, MEKK2mut PB1 HTS -3.0, Apaf-1 inh conf2 13.9 and Rh110 quench 0.6.
`Cc1ccc(NC(=O)C2CCCN(c3ncnc4c3nc3n4CCCCC3)C2)cc1Cl` (stereo unspecified) gave MEKK3 PB1 HTS 100.0, Apaf-1 inh 21.1, UBC13 inh -1.0, MEKK2 WT-MEK5 102.0 and MEKK2mut PB1 HTS 7.0.
For O=C(CCn1ccc2cc(S(=O)(=O)N3CCCC3)ccc21)NCc1cccc(F)c1 the results were MEKK3 PB1 HTS 103.0, Pemphigus Ab inh 106.8, Apaf-1 inh -6.6, UBC13 inh 4.2, MEKK2 WT-MEK5 101.0 and MEKK2mut PB1 HTS 0.0.
`CC(C)CN1CCC(=O)N(CCN=[N+]=[N-])CC1` gave MEKK3 PB1 HTS 99.0, Pemphigus Ab inh 109.2, Apaf-1 inh -0.2, UBC13 inh -9.6, MEKK2 WT-MEK5 96.0 and MEKK2mut PB1 HTS 2.0.
`COc1ccc(C(=O)CSc2nnc3ccc(-c4ccccn4)nn23)cc1` gave MEKK3 PB1 HTS 64.0, Pemphigus Ab inh 100.4, Apaf-1 inh -13.3, UBC13 inh inconclusive, MEKK2 WT-MEK5 62.0 and MEKK2mut PB1 HTS -27.0.
`CCn1cc(C(=O)OCC(=O)OC2CC(C)CCC2C(C)C)c(=O)c2ccc(C)nc21` (stereo unspecified) gave MEKK3 PB1 HTS 110.0, Pemphigus Ab inh 103.1, Apaf-1 inh 47.6*, UBC13 inh 8.2, MEKK2 WT-MEK5 106.0, MEKK2mut PB1 HTS 1.0, Apaf-1 inh conf2 26.1 and Rh110 quench 7.2.
